Assay results reported in ChEMBL document CHEMBL1134596, “Synthesis and conformational analysis of fusidic acid side chain derivatives in relation to antibacterial activity” (2001).
≈ marks a conversion by molar mass, not a printed value.

Key:
Type in all cases: functional
Aspergillus niger = assay: Minimum inhibitory concentration against Aspergillus niger ATCC 16404
Staphylococcus aureus [1] = assay: Minimum inhibitory concentration against meticilline resistant Staphylococcus aureus CJ 232
Procedure, shortened: (§1)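 MIC by agar cup diffusion. Colonies from fresh overnight culture were suspended in saline to 0.5 McFarland (10^8 CFU/mL), and molten Mueller Hinton agar at 48 °C was seeded at 10^6 CFU/mL and poured. Wells each received 200 µL of one of six dilutions spanning 0.25–125 µg/mL. After incubation, inhibition zone diameters were measured by caliper. Strains came from ATCC or in-house clinical isolates.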

Bacillus cereus = assay: Minimum inhibitory concentration against Bacillus cereus ATCC 10876
Procedure, shortened: (§2)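 Agar cup diffusion assay. Colonies from a fresh overnight culture were suspended in saline to 0.5 McFarland (10^8 CFU/mL). Mueller Hinton agar at 48 °C was seeded at 10^6 CFU/mL and poured, and holes were cut in it. Each hole received sample from a six-step dilution series between 0.25 and 125 µg/mL. After incubation, inhibition zone diameters were measured with an electronic caliper to estimate the MIC.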

[2] = tested on: Streptococcus thermophilus; assay: Minimum inhibitory concentration against Streptococcus thermophilus EG 5
Procedure, shortened: (§3)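 Streptococcal MICs were estimated by agar cup diffusion in Mueller Hinton agar supplemented with 5% sheep blood. The agar was seeded at 48 °C with 10^6 CFU/mL from a saline suspension at 0.5 McFarland. Cut holes were filled from six dilutions spanning 0.25–125 µg/mL. After incubation, growth-inhibition zone diameters were read with an electronic caliper.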

Streptococcus salivarius = assay: Minimum inhibitory concentration against Streptococcus salivarius EG 7 (gr.A); procedure, shortened: as §3
Streptococcus pyogenes = assay: Minimum inhibitory concentration against Streptococcus pyogenes EC; procedure, shortened: as §3
Corynebacterium xerosis = assay: Minimum inhibitory concentration against Corynebacterium xerosis NCTC 9755; procedure, shortened: as §2
[3] = Minimum inhibitory concentration against Saccharomyces cerevisiae ZZ 7
[4] = tested on: Streptococcus equi subsp. zooepidemicus; assay: Minimum inhibitory concentration against Streptococcus zooepidermidis ED (gr.C); procedure, shortened: as §3
Staphylococcus aureus [5] = assay: Minimum inhibitory concentration against meticilline and fus resistant Staphylococcus aureus CJ 234; procedure, shortened: as §1
[6] = Minimum inhibitory concentration against Streptococcus. species EF 6; settings: Bacteria; procedure, shortened: as §3
Micrococcus luteus = assay: Minimum inhibitory concentration against Micrococcus luteus ATCC 9341; procedure, shortened: as §2
Cutibacterium acnes = assay: Minimum inhibitory concentration against Propionibacterium acnes NCTC 737; procedure, shortened: as §2
Clostridium perfringens = assay: Minimum inhibitory concentration against Clostridium perfringens KT 13; procedure, shortened: as §1
Staphylococcus aureus [7] = assay: Minimum inhibitory concentration against Staphylococcus aureus ATCC 6538P; procedure, shortened: as §2
Escherichia coli = assay: Minimum inhibitory concentration against Escherichia coli HA 44; procedure, shortened: as §2
Staphylococcus aureus [8] = assay: Minimum inhibitory concentration against Staphylococcus aureus ATCC 2977; procedure, shortened: as §1
Candida albicans = assay: Minimum inhibitory concentration against Candida albicans ATCC 10231
Staphylococcus aureus [9] = assay: Minimum inhibitory concentration against meticilline and rifampicin resistant Staphylococcus aureus CJ 234; procedure, shortened: as §1
[10] = tested on: Staphylococcus epidermidis; assay: Minimum inhibitory concentration against Staphylococcus epidermidis ATCC 12228; procedure, shortened: as §2
Staphylococcus aureus [11] = assay: Minimum inhibitory concentration against Staphylococcus aureus ATCC 29213; procedure, shortened: as §2
Enterococcus faecium = assay: Minimum inhibitory concentration against Streptococcus faecium EI 119; procedure, shortened: as §3

Row | SMILES | MIC (Staphylococcus aureus [1]) | MIC (Bacillus cereus) | MIC [2] | MIC (Streptococcus salivarius) | MIC (Streptococcus pyogenes) | MIC (Corynebacterium xerosis) | MIC [3] | MIC [4] | MIC (Staphylococcus aureus [5]) | MIC [6] | MIC (Micrococcus luteus) | MIC (Cutibacterium acnes) | MIC (Clostridium perfringens) | MIC (Staphylococcus aureus [7]) | MIC (Escherichia coli) | MIC (Staphylococcus aureus [8]) | MIC (Candida albicans) | MIC (Staphylococcus aureus [9]) | MIC [10] | MIC (Staphylococcus aureus [11]) | also measured
1 | CC(=O)O[C@H]1C[C@@]2(C)[C@@H](CC(O)[C@H]3[C@@]4(C)CCC(O)C(C)[C@@H]4CC[C@]32C)/C1=C(\CCC=C(C)C)C(=O)O (some centres not stated) | 0.015 µg/mL (≈ 0.029 µM) | 4 µg/mL (≈ 7.74 µM) | 4 µg/mL (≈ 7.74 µM) | 4 µg/mL (≈ 7.74 µM) | 4 µg/mL (≈ 7.74 µM) | 0.01 µg/mL (≈ 0.0194 µM) | 4 µg/mL (≈ 7.74 µM) | 16 µg/mL (≈ 31 µM) | > 125 µg/mL | 4 µg/mL (≈ 7.74 µM) | 1 µg/mL (≈ 1.94 µM) | 0.003 µg/mL (≈ 0.00581 µM) | 16 µg/mL (≈ 31 µM) | 0.007 µg/mL (≈ 0.0135 µM) | > 125 µg/mL | 0.006 µg/mL (≈ 0.0116 µM) | 16 µg/mL (≈ 31 µM) | 0.006 µg/mL (≈ 0.0116 µM) | 0.0007 µg/mL (≈ 0.00135 µM) | 0.007 µg/mL (≈ 0.0135 µM) | MIC (Aspergillus niger): 16 µg/mL (≈ 31 µM); MIC (Enterococcus faecium): 0.01 µg/mL (≈ 0.0194 µM)
2 | CC(=O)O[C@H]1C[C@@]2(C)C(CC(O)[C@H]3[C@@]4(C)CCC(O)C(C)C4CC[C@@]32C)[C@@H]1[C@H](CCCC(C)C)C(=O)O (some centres not stated) | 4 µg/mL (≈ 7.68 µM) | > 125 µg/mL | > 125 µg/mL | > 125 µg/mL | > 125 µg/mL | 4 µg/mL (≈ 7.68 µM) | > 125 µg/mL | > 125 µg/mL | > 125 µg/mL | > 125 µg/mL | > 125 µg/mL | 4 µg/mL (≈ 7.68 µM) | > 125 µg/mL | 4 µg/mL (≈ 7.68 µM) | > 125 µg/mL | 4 µg/mL (≈ 7.68 µM) | > 125 µg/mL | 0.9 µg/mL (≈ 1.73 µM) | 3.8 µg/mL (≈ 7.3 µM) | 2 µg/mL (≈ 3.84 µM) | MIC (Aspergillus niger): 16 µg/mL (≈ 30.7 µM); MIC (Enterococcus faecium): 16 µg/mL (≈ 30.7 µM)
3 | CC(=O)O[C@H]1C[C@@]2(C)C(CC(O)[C@H]3[C@@]4(C)CCC(O)C(C)C4CC[C@@]32C)C1[C@@H](CCC=C(C)C)C(=O)O (some centres not stated) | > 125 µg/mL | > 125 µg/mL | > 125 µg/mL | > 125 µg/mL | > 125 µg/mL | > 125 µg/mL | > 125 µg/mL | > 125 µg/mL | > 125 µg/mL | > 125 µg/mL | > 125 µg/mL | 4 µg/mL (≈ 7.71 µM) | > 125 µg/mL | > 125 µg/mL | > 125 µg/mL | > 125 µg/mL | > 125 µg/mL | > 125 µg/mL | > 125 µg/mL | > 125 µg/mL | MIC (Enterococcus faecium): > 125 µg/mL
4 | CC(=O)O[C@H]1C[C@@]2(C)C(CC(O)[C@H]3[C@@]4(C)CCC(O)C(C)C4CC[C@]32C)C1[C@H](CCC=C(C)C)C(=O)O (some centres not stated) | 0.03 µg/mL (≈ 0.0578 µM) | 1 µg/mL (≈ 1.93 µM) | 16 µg/mL (≈ 30.8 µM) | 4 µg/mL (≈ 7.71 µM) | 16 µg/mL (≈ 30.8 µM) | 0.03 µg/mL (≈ 0.0578 µM) | 4 µg/mL (≈ 7.71 µM) | 16 µg/mL (≈ 30.8 µM) | > 125 µg/mL | 4 µg/mL (≈ 7.71 µM) | 1 µg/mL (≈ 1.93 µM) | 0.03 µg/mL (≈ 0.0578 µM) | 16 µg/mL (≈ 30.8 µM) | 0.012 µg/mL (≈ 0.0231 µM) | > 125 µg/mL | 0.03 µg/mL (≈ 0.0578 µM) | 64 µg/mL (≈ 123 µM) | 0.03 µg/mL (≈ 0.0578 µM) | 0.01 µg/mL (≈ 0.0193 µM) | 0.01 µg/mL (≈ 0.0193 µM) | MIC (Aspergillus niger): 64 µg/mL (≈ 123 µM); MIC (Enterococcus faecium): 0.025 µg/mL (≈ 0.0482 µM)
